# Screening results deposited in PubChem by several laboratories.
# Only some compounds are listed: those with a hit (about 9.6% of all), similar ones and a draw of the others.
# Lmaj promast: reduces viability of Leishmania major promastigotes | actives 9% (n = 200,000) | resazurin fluorescence viability | inhibition, % at 10 µM | AID 1063; in the data active = inhibition above about 50%;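 also: promastigotes grown with compound for 44 hours at 28 °C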
# TNAP act hiacc: increases human TNAP activity under high phosphate acceptor concentration | P05186 | purified TNAP, CDP-star luminescence, 1 M DEA, 30 min; hits give high values; 0 = EDTA background, 1 = DMSO-only activity | activation factor at 20 µM | 200,000 tested, under 10 active | AID 1136;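 active = activation factor at least 2 at 20 µM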
# Target sequence (P05186 whole entry, looked up): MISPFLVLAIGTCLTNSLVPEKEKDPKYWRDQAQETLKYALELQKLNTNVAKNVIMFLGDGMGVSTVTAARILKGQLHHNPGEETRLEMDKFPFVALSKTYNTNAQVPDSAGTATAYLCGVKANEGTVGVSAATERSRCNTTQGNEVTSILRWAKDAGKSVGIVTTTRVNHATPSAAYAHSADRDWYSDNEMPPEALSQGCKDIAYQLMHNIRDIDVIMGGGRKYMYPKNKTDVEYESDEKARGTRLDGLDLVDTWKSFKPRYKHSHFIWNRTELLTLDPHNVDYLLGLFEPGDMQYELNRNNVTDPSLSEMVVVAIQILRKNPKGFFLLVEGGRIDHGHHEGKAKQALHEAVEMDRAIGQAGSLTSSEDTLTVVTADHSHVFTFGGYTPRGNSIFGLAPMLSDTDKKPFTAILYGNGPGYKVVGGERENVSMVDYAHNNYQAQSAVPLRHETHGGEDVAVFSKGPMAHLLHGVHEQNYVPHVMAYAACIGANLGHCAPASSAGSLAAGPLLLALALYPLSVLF
#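 Assay system: human TNAP; Input: enzyme diluted 1/800 final; Reagent: CDP-star luminogenic substrate at 100 µM final; Timing: 30 min, room temperature; Signal: luminescence; Evaluation: TNAP activation factor scaled between EDTA and DMSO control wells.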
# TNAP inh no acc: TNAP (human) inhibition, acceptor-free conditions; purified TNAP, CDP-star luminescence, 30 min; inhibition, % at 20 µM; actives 0.26% (n = 200,000);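 active = tissue-nonspecific alkaline phosphatase inhibition above about 50% at 20 µM in the single-dose screen, limit read from the data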;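 also: 0% = DMSO negative control and 100% = EDTA positive control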
# HCT116 PTEN-null: PTEN-deleted cell growth suppression | viability, % at 10 µM | AID 827 | actives 1.2% (n = 140,000) | HCT116 PTEN-null viability, CellTiter-Glo, 60 h; hits give low values;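 active = viability at or below a set limit, 4 SD under the median of all tested compounds, cut at about 3.7% in these data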;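 also: PTEN knockout HCT116 line with beta catenin targeted HCT116 as companion control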
# TNAP inh hiacc: inhibitors of human TNAP at high phosphate acceptor concentration | P05186 | purified TNAP, CDP-star luminescence, 1 M DEA | inhibition, % at 20 µM | actives 0.03% (n = 200,000) | AID 1135;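 active = over 50% inhibition of tissue-nonspecific alkaline phosphatase at 20 µM in the single-dose screen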;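 also: plate controls were DMSO wells for no effect and EDTA-quenched wells as full inhibition for full effect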
# HCT116 bCat-KO: beta-catenin-lacking colon tumor cell growth suppression. HCT116 beta-catenin knockout viability, CellTiter-Glo, 60 h; hits give low values. viability, % at 10 µM. actives 1.5% (n = 140,000);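 active = viability at or under a set limit, the compound median less 4 SD, cut at about 6% in these data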;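 also: 0% = Hyamine 1622 control at 20 µM and 100% = untreated cell control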
# The depositor's hits bear a star; x = not tested or not shown.
SMILES,Lmaj promast,TNAP act hiacc,TNAP inh no acc,HCT116 PTEN-null,TNAP inh hiacc,HCT116 bCat-KO
C=CCc1ccc(OCC(O)CN2CCN(Cc3ccc(Cl)cc3)CC2)c(OC)c1 (centres undefined),93*,1,6,49,5,42
CCOC(=O)c1cnc(-n2nc(C)cc2C)nc1NC(C)c1ccccc1 (centres undefined),96*,1,4,3.6*,1,2.3*
Cc1c(-c2ccccc2)n[nH]c1C(=O)NN,-3,1,82*,x,0,x
CS(=O)(=O)N1CCN(C2Cc3ccccc3C2)CC1,36,1,-10,98,2,92
Cc1ccc(NC(=O)CCC(=O)N/N=C/c2cccs2)cc1,-2,1,-2,x,2,x
COc1ccccc1NC(=O)CSc1nnc(COc2ccccc2OC)n1C,-5,1,-4,x,-2,x
CCOc1cc(CN2CCC(CO)(Cc3cccc(C(F)(F)F)c3)CC2)ccc1OC,85*,1,2,x,-2,x
COc1ccccc1NC(=O)C(=O)N(c1cccnc1)C(C(=O)NC(C)(C)C)c1ccccc1F (centres undefined),25,1,-10,x,-2,x
COc1ccc(S(=O)(=O)NCC(c2cccnc2)N2CCN(c3ccccc3)CC2)cc1C (centres undefined),97*,1,-8,93,-3,92
O=C(Nc1cc(Cl)ccc1O)c1cc2n(n1)C(C(F)(F)F)CC(c1ccc3c(c1)OCO3)N2 (centres undefined),84*,1,-3,27,0,30
CCCc1cc(=O)[nH]c(SCC(=O)Nc2cc(C)on2)n1,-7,1,-9,x,-2,x
COc1cccc(-c2nnc(SC(C(=O)c3c[nH]c4ccccc34)c3ccccc3)n2C)c1 (centres undefined),98*,1,-4,60,-5,65
CCn1c(O)c(N=NC(=O)CNc2cccc(C)c2)c2ccccc21,-3,0.9,9,88,7,88
Cc1ccccc1OCc1nc2ccccc2c(=O)n1/N=C/c1ccco1,27,1,6,80,2,93
S=C(NCc1ccncc1)Nc1cccc(Cl)c1,12,1.1,-1,101,-8,91
CN1/C(=C\C(=O)c2cccs2)C(C)(C)c2ccccc21,22,1,-6,84,0,85
CC(NC(=O)Cn1c(=O)oc2cc(S(=O)(=O)N3CCCC3)ccc21)c1ccccc1 (centres undefined),100*,1,-9,78,-2,102
O=C(Nc1sc2c(c1C(=O)N1CCOCC1)CCCCC2)c1cccnc1,17,1,-14,x,-5,x
CCOc1ccc(-n2c(-c3ccc(Br)cc3)c[n+]3c2CCCCC3)cc1,101*,1.1,2,x,-5,x
O=C(N1CCCC1)C12CC3CCC(CC(C3)C1)C2,-3,1,-6,x,-4,x
O=[n+]1c2c(n([O-])c3ccccc31)CCCC2,-6,1,7,99,-2,96
CCN(C(=O)CC(C)C)c1nnc(Cn2nnc3ccccc32)s1,13,1,-12,x,-3,x
CCC1=Nc2cc(C(=O)O)ccc2Sc2ccccc21,-8,1,-6,97,-4,84
COc1ccc(NC(=O)Cc2coc3ccc4ccccc4c23)cc1S(=O)(=O)N1CCOCC1,78*,1.1,-13,66,-8,80
O=C(CSC(=S)N1CCCC1)c1cc(Br)cc(Br)c1O,95*,1,0,x,4,x
SMILES,Lmaj promast,TNAP act hiacc,TNAP inh no acc,HCT116 PTEN-null,TNAP inh hiacc,HCT116 bCat-KO
Cc1cc(C)cc(NS(=O)(=O)c2cnc(Cl)c(Cl)c2)c1,82*,1,-5,84,2,84
COc1ccc(CNC(=O)CN2C(=O)C3C4C=CC(C4)C3C2=O)cc1 (centres undefined),3,1,-9,x,-4,x
CCN(CC)CCOC(=O)C(c1ccccc1)c1ccccc1,-4,1,-4,104,1,95
CCC(NC(=O)/C(=C\c1ccc2c(c1)OCO2)NC(C)=O)C(=O)O (centres undefined),40,1,-8,99,2,94
CCCNS(=O)(=O)c1ccc(OCC(=O)Nc2ccc3c(c2)OCO3)cc1,0,1.1,-8,x,-5,x
O=C(NC1CC1)c1ccc(CN(c2ccccc2)S(=O)(=O)c2ccccc2)cc1,58*,1,-15,x,-5,x
COc1ccc(NC(=O)N2CCC(c3nc4ccccc4[nH]3)CC2)cc1,-2,1,-5,x,2,x
O=C(Nc1ncccn1)c1cc([N+](=O)[O-])cc([N+](=O)[O-])c1,99*,1,-6,81,-2,99
CCOC(=O)N1CCC(NC(=S)Nc2ccc3nc(N4CCN(CC)CC4)cc(C)c3c2)CC1,30,1,-3,x,-4,x
CC(=O)Nc1ccc(NC(=O)COc2ccc(Br)cc2C)cc1,62*,1,-4,87,2,98
CCC(c1nnc(SCC(=O)Nc2ccc(C(C)=O)cc2)n1C1CCCCC1)N(C)C (centres undefined),61*,1.1,6,86,-5,86
O=C(CSc1ccccc1)Nc1ccc(-c2nc3ccccc3[nH]2)cc1,4,1,-14,71,-2,80
COC(=O)c1ccc(Nc2nnc(-c3ccc(C)c(S(=O)(=O)NCC4CCCO4)c3)c3ccccc23)cc1 (centres undefined),92*,1,-14,77,3,87
Cc1ccc(S(=O)(=O)N2CCC(=O)N(C(COCc3cccc(C)c3)Cc3ccccc3)CC2)cc1 (centres undefined),36,1,-5,88,-4,78
CCOC(=O)c1cnc2ccc(OCC)cc2c1NCc1cccnc1,65*,1,11,33,3,29
CC(C)COc1ccc(-c2cc(C(=O)NN)[nH]n2)cc1,3,1,-67,75,1,76
Cc1cc(Cl)c(OCCN2C(=O)NC(C)(C)C2=O)c(Br)c1,63*,1.1,3,92,-7,92
CC(Sc1cnccn1)C(=O)O (centres undefined),-1,1,-5,x,-1,x
CC(C)CCNCC(O)CON=C1c2ccccc2-c2ccccc21 (centres undefined),88*,1,-1,x,3,x
CCOC(=O)C1CCCN(Cc2ccc(O)c(OC)c2)C1 (centres undefined),-2,1,-9,95,-4,93
CN(C)C(=O)CSc1cccc2cccnc12,100*,1,-14,6,-4,4.3*
CCOc1cc(CN2CCCC(C(=O)c3cccc(C(F)(F)F)c3)C2)ccc1O (centres undefined),54*,1,5,x,-4,x
